Reference: publication PMC4233149 (Clinical cancer research : an official journal of the …, 2014)
Where “and” joins values, the source holds several entries; their conditions need not be identical. Equal values may be shown once. Read-outs that look alike come from different tables or passages of the source.

What was measured:
[1] = tested on: pSer473 AKT; test: PD biomarker in platelet-rich plasma; type: in vivo, human; conditions: PRP
[2] = alternate days (QOD), previously established; cited from earlier work
[3] = Solubility; type: physicochemical; conditions: across physiological pH ranges
[4] = read-out: mean Cmax of the no-observed-adverse-effect-level (NOAEL) dose; dogs, preclinical toxicology studies; cited from earlier work
[5] = Plasma pharmacokinetics, QW schedule; type: in vivo, human
Procedure, shortened: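 Plasma was sampled after the first and last weekly oral dose of cycle 1 (90–300mg). Concentrations were analysed non-compartmentally for AUC0-168h, Cmax, C48h […], Tmax and apparent terminal t1/2. Last-day/day-1 ratios were derived for AUC, Cmax and C48h.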

[6] = tested on: pSer9 GSK3β; test: PD biomarker in platelet-rich plasma; type: in vivo, human; conditions: PRP; for mean pSer9 GSK3β signal, % of baseline levels: 200mg QW, n=11
[7] = tested on: advanced solid tumors; test: Tumor response; type: in vivo, human
Procedure, shortened: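 Radiological disease status was assessed by RECIST 1.1 at baseline and every 8 weeks during oral weekly dosing.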

[8] = tested on: pSer473 AKT; conditions: cited from earlier work
[9] = Plasma pharmacokinetics, QOD schedule; type: in vivo, human; conditions: 60mg QOD
[10] = observed in the earlier QOD dose-escalation study; cited from earlier work
[11] = Permeability; type: physicochemical; conditions: across physiological pH ranges
[12] = tested on: pThr246 PRAS40; test: PD biomarker in platelet-rich plasma; type: in vivo, human; conditions: 60mg QOD, PRP
Procedure, shortened: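 Platelet-rich plasma was collected at baseline and at 3, 6, 24 and 48h on oral 60mg QOD dosing. pThr246 PRAS40 was measured by MSD electrochemiluminescence assay validated to Good Clinical Practice standards. Values were expressed as percent of individual baseline, averaged per timepoint, and compared with baseline by paired t-test.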

[13] = Phase I safety and tolerability, alternate day; type: in vivo, human; conditions: 60mg QOD
Procedure, shortened: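 Patients took 60mg tablets fasted, QOD in 28-day cycles, in expansion cohorts (CRPC, ovarian, MRI). Safety was checked at baseline, cycle 1 days 1, 2, 7, 15, 21, 27 and 28, weekly in cycle 2, then monthly. Glucose was monitored. Serum C-peptide and whole-blood HbA1c were measured at baseline and monthly. AEs were graded by CTCAE v3.0.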

[14] = tested on: advanced solid tumors; test: Multiparametric functional MRI; type: in vivo, human; conditions: 60mg QOD, one patient with ADC response
Procedure, shortened: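 Oral dosing at 60mg QOD to fasted patients in 28-day cycles. Imaging on a 1.5T MR system used DCE-MRI, DWI, 1H-MRS and ISW-MRI. Median Ktrans, ADC, tCho/water ratio and R2* were analysed. Four scans per patient: two pre-treatment (reproducibility cohort), then cycle 1 day 7±1 and day 21±4.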

SMILES: NC1(c2ccc(-c3nc4ccn5c(=O)[nH]nc5c4cc3-c3ccccc3)cc2)CCC1 [MK-2206]
- overall mean decrease of pSer473 AKT levels ([1]; 60mg QOD): 55.3%
- time of maximum inhibition of pSer473 AKT post-MK-2206 ([1]; 60mg QOD): 6 h
- mean pSer473 AKT signal, % of baseline levels ([1]; 60mg QOD, 3h, 29 patients): 36.3%
- mean pSer473 AKT signal, % of baseline levels ([1]; 60mg QOD, 6h, 29 patients): 27.9%
- mean pSer473 AKT signal, % of baseline levels ([1]; 60mg QOD, 24h, 29 patients): 44.0%
- mean pSer473 AKT signal, % of baseline levels ([1]; 60mg QOD, 48h, 29 patients): 70.6%
- mean pSer473 AKT levels, % of baseline levels ([1]; 60mg QOD, 48h, one outlier removed (28 patients), p=0.0004): 60.1%
- time of maximal suppression of pSer473 AKT and its substrate pSer9 GSK3β ([1]; 150mg QW, breast cancer patient): 24 h
- mean pSer473 AKT signal, % of baseline levels ([1]; 200mg QW, 24h, n=11): 19.8%
- mean pSer473 AKT signal, % of baseline levels ([1]; 200mg QW, 48h, n=11): 30.6%
- mean pSer473 AKT signal, % of baseline levels ([1]; 200mg QW, 96h, n=11): 51.7%
- mean pSer473 AKT signal, % of baseline levels ([1]; 200mg QW, 168h, n=11): 97.4%
- duration of initial suppression of pSer473 AKT phosphorylation signal ([1]; QW MTD): at least 96 h
- maximum tolerated dose (MTD) [2]: 60 mg
- solubility [3]: relatively low solubility
- Cmax [4]: 365 nM
- C48h Last Day / Day1 Ratio (geometric mean) ([5]; 90mg QW): 1.61
- Tmax, median (min - max) ([5]; 90mg QW, Day 1): 6.0 (4.0-10.0) h
- Tmax, median (min - max) ([5]; 90mg QW, Last Day of cycle 1): 4.0 (4.0-4.0) h
- dose proportionality of AUC and Cmax ([5]; 90mg to 300mg QW): increased in a dose-proportional manner
- decline of plasma concentrations ([5]; 90mg, 135mg, 200mg, 250mg and 300mg QW): declined in a mono-exponential manner
- auto-induction of metabolizing enzymes ([5]; 90mg-300mg QW, cycle 1): no auto-induction of MK-2206 metabolizing enzymes
- AUC0-168h Last Day / Day1 Ratio (geometric mean) ([5]; 135mg QW): 1.91
- C48h Last Day / Day1 Ratio (geometric mean) ([5]; 135mg QW): 1.86
- Cmax Last Day / Day1 Ratio (geometric mean) ([5]; 135mg QW): 1.95
- Tmax, median (min - max) ([5]; 135mg QW, Day 1): 4.0 (4.0-10.0) h
- Tmax ([5]; 150mg QW, Last Day of cycle 1, N=1): 4.0 h
- AUC0-168h Last Day / Day1 Ratio (geometric mean) ([5]; 200mg QW): 1.54
- C48h Last Day / Day1 Ratio (geometric mean) ([5]; 200mg QW): 1.49
- Cmax Last Day / Day1 Ratio (geometric mean) ([5]; 200mg QW): 1.33
- Tmax, median (min - max) ([5]; 200mg QW, Day 1): 6.0 (4.0-10.0) h
- Tmax, median (min - max) ([5]; 200mg QW, Last Day of cycle 1): 6.0 (4.0-24.0) h
- Tmax, median (min - max) ([5]; 250mg QW, Day 1): 6.0 (4.0-6.0) h
- Tmax ([5]; 250mg QW, Last Day of cycle 1, N=1): 4.0 h
- Tmax, median (min - max) ([5]; 300mg QW, Day 1): 4.0 (4.0-6.0) h
- percent coefficient of variations (CVs) of AUC and Cmax ([5]; QW schedule, inter-patient variability): 12% to 71
- Cmax at 200mg QW compared with 60mg QOD ([5]; higher at 200mg QW): about 2 fold
- half-life ([5]; human, plasma, oral, 90 mg): 71.6 ± 12.2 h
- concentration at 48 h ([5]; human, plasma, oral, 90 mg, C48h Mean ± SD, 90mg QW, Day 1, plasma): 50.9 ± 38.2 nM
- concentration at 48 h ([5]; human, plasma, oral, 90 mg, C48h Mean ± SD, 90mg QW, Last Day of cycle 1, plasma): 79.3 ± 33.7 nM
- concentration at 48 h ([5]; human, plasma, oral, 90 mg, mean C48h, 90mg QW, multiple dose): 79.3 nM
- Tmax ([5]; human, plasma, oral, 135 mg): 5 h
- half-life ([5]; human, plasma, oral, 135 mg): 88.9 ± 26.9 h
- concentration at 48 h ([5]; human, plasma, oral, 135 mg, C48h Mean ± SD, 135mg QW, Day 1, plasma): 90.3 ± 25.1 nM
- concentration at 48 h ([5]; human, plasma, oral, 135 mg, mean C48h, 135mg QW, multiple dose): 158 nM
- Tmax ([5]; human, plasma, oral, 150 mg): 4 to 10 h
- half-life ([5]; human, plasma, oral, 150 mg): 64.4 h
- AUC(0-t) ([5]; human, plasma, oral, 150 mg, AUC0-168h Mean, 150mg QW, Day 1, plasma, N=2): 20.7 µM·h
- concentration at 48 h ([5]; human, plasma, oral, 150 mg, C48h, 150mg QW, Last Day of cycle 1, plasma, N=1): 185 nM
- concentration at 48 h ([5]; human, plasma, oral, 150 mg, C48h Mean, 150mg QW, Day 1, plasma, N=2): 155 nM
- Cmax ([5]; human, plasma, oral, 150 mg, Cmax Mean, 150mg QW, Day 1, plasma, N=2): 337 nM
- Cmax ([5]; human, plasma, oral, 150 mg, Cmax, 150mg QW, Last Day of cycle 1, plasma, N=1): 346 nM
- concentration at 48 h ([5]; human, plasma, oral, 200 mg, C48h Mean ± SD, 200mg QW, Day 1, plasma): 121 ± 47.4 nM
- concentration at 48 h ([5]; human, plasma, oral, 200 mg, mean C48h, 200mg QW, multiple dose): 187 nM
- half-life ([5]; human, plasma, oral, 250 mg): 53.7 h
- concentration at 48 h ([5]; human, plasma, oral, 250 mg, C48h, 250mg QW, Last Day of cycle 1, plasma, N=1): 74.8 nM
- concentration at 48 h ([5]; human, plasma, oral, 250 mg, C48h Mean ± SD, 250mg QW, Day 1, plasma): 103 ± 19.6 nM
- Cmax ([5]; human, plasma, oral, 250 mg, Cmax, 250mg QW, Last Day of cycle 1, plasma, N=1): 169 nM
- concentration at 48 h ([5]; human, plasma, oral, 300 mg, C48h Mean, 300mg QW, Day 1, plasma): 253 nM
- Cmax ([5]; human, plasma, oral, 300 mg, mean Cmax after the first dose, 300mg QW cohort): 466 nM
- Cmax ([5]; human, plasma, oral, mean Cmax levels after multiple QW dose administration, 90mg to 250mg QW): 153 to 245 nM
- time of maximum suppression of pSer9 GSK3β post-MK-2206 ([6]; 60mg QOD): 6 h
- mean pSer9 GSK3β levels, % of baseline levels ([6]; 60mg QOD, 3h): 76.8%
- mean pSer9 GSK3β levels, % of baseline levels ([6]; 60mg QOD, 6h): 67.5%
- mean pSer9 GSK3β levels, % of baseline levels ([6]; 60mg QOD, 24h): 102.9%
- mean pSer9 GSK3β signal, % of baseline levels ([6]; 24h): 65.0%
- mean pSer9 GSK3β signal, % of baseline levels ([6]; 48h): 82.3%
- mean pSer9 GSK3β signal, % of baseline levels ([6]; 96h): 91.4%
- mean pSer9 GSK3β signal, % of baseline levels ([6]; 168h): 117.2%
- reduction in RECIST measurements of target lesions ([7]; 150mg QW, 8 weeks, one patient with ER/PR positive, HER2 negative metastatic breast cancer, PIK3CA exon 20 mutation): 22%
- total time on treatment ([7]; 150mg QW, breast cancer patient, before disease progression): 24 weeks
- CA15-3 level after treatment ([7]; 150mg QW, breast cancer patient, from 6853U/ml): 4399 U/ml
- reduction in CA15-3 ([7]; 150mg QW, same breast cancer patient): ~36%
- duration of RECIST SD (range) ([7]; two patients with CRPC): 6.5-7.5 months
- concentration required for 70% inhibition of pSer473 AKT in whole blood ([8]; level identified in preclinical models as associated with antitumor activity): 57 nmol/L
- prespecified PK target for 70% inhibition of pAKT ([8]; plasma concentration target): 56.8 nM
- accumulation ratio AUClast day:AUCfirst day [9]: 3.3
- half-life [10]: 60 to 80 h
- permeability [11]: high permeability
- time of maximum suppression of pThr246 PRAS40 post-MK-2206 [12]: 6 h
- mean pThr246 PRAS40 levels, % of baseline levels ([12]; 3h): 79.8%
- mean pThr246 PRAS40 levels, % of baseline levels ([12]; 6h): 79.7%
- mean pThr246 PRAS40 levels, % of baseline levels ([12]; 24h): 86.9%
- mean pThr246 PRAS40 levels, % of baseline levels ([12]; 48h): 91.4%
- mean pThr246 PRAS40 levels, % of baseline levels ([12]; 48h, one outlier removed (28 patients), p=0.0019): 81.9%
- C-peptide level increase during first cycle (range) [13]: 2.7% to 495.5
- time for DLTs to resolve to baseline levels after drug interruption [13]: 1-2 weeks
- end of cycle 1 HbA1c values ([13]; 2 patients with baseline levels ≤6.5%): 7.3% and 8.3%
- patients with increased C-peptide levels during first cycle ([13]; 23/27): 85.2%
- patients with HbA1c levels of ≤6.5% at baseline and end of cycle 1 ([13]; 25/29): 86.2%
- elevated blood glucose levels, patients ([13]; 27/38): 71.1%
- tolerability ([13]; 38 patients): generally well tolerated
- G3 hyperglycemia, patients ([13]; following first cycle, 1/38): 2.6%
- G1-2 hyperglycemia, patients ([13]; following first cycle, 3/38): 7.9%
- reduction in K^trans [14]: 20%
